Source: ChEMBL document CHEMBL2203148, “Increased selectivity toward cytoplasmic versus mitochondrial ribosome confers improved efficiency of synthetic aminoglycosides in fixing damaged genes: a strategy for treatment of genetic diseases caused by nonsense mutations” (J Med Chem, 2012)
In brackets after ≈: the same amount, converted by molar mass. Structures can show the parent of a compound that is named as a salt. Activity calls are given as the source filed them. No cut-off for these calls is given here.

Experiments:
Ribosome [1] = test: Inhibition of ribosome-mediated protein synthesis in rabbit reticulocytes after 60 mins by coupled transcription/translation assay; type: subcellular, Oryctolagus cuniculus
In short: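 Eukaryotic inhibition used the TNT T7 Quick coupled transcription/translation system with T7 control luciferase DNA. Varied aminoglycoside concentrations were incubated with the 10 µl reaction at 30 °C for 60 min and ice-cooled 5 min. Samples were diluted in the same buffer and luminescence was read on adding luciferase reagent. IC50 was fitted from at least three independent experiments.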

[2] = Selectivity ratio of IC50 for ribosome-mediated protein synthesis in rabbit reticulocytes to IC50 for ribosome S30 subunit-mediated protein synthesis in Escherichia coli
[3] = Inhibition of ribosome S30 subunit-mediated protein synthesis in Escherichia coli after 60 mins by coupled transcription/translation assay
In short: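 Prokaryotic coupled transcription/translation with a luciferase read-out. Varied aminoglycoside concentrations were incubated with the 10 µl reaction at 37°C for 60 min, then ice-cooled 5 min. Samples were diluted in tris-phosphate (25 mM, pH 7.8), DTT, CDTA, glycerol, Triton X-100 and BSA, and luminescence was read on adding luciferase reagent. IC50 was fitted from at least three independent experiments.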

Escherichia coli = test: Antibacterial activity against Escherichia coli R477/100 by microdilution method; type: functional
Ribosome [4] = test: Inhibition of ribosome-mediated translation of PCDH15 R3X nonsense mutant gene expressed in rabbit reticulocytes harboring p2luc plasmid after 16 hrs by dual luciferase reporter gene assay; type: subcellular; set-up: scale not given: the % may be the effect or the level left
Ribosome [5] = test: Inhibition of ribosome-mediated translation of DMD R3381X nonsense mutant gene expressed in rabbit reticulocytes harboring p2luc plasmid after 16 hrs by dual luciferase reporter gene assay; type: subcellular; set-up: scale not given: the % may be the effect or the level left
[6] = (§1) Cytotoxicity against human HEK293 cells assessed as cell viability after 48 hrs by XTT based calorimetric assay; conditions: HEK293 cells, read-out: LC50
In short: (§2)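 Cells seeded at 5,000/well in DMEM with 10% FBS and 1% glutamine at 37 °C, 5% CO₂; after overnight culture, graded aminoglycoside concentrations added for a further 48 hr. XTT viability read-out with 3 hr incubation by optical density, viability expressed relative to untreated cultures; LC50 fitted from concentration-response curves of at least three independent experiments.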

Ribosome [7] = test: Inhibition of ribosome-mediated translation of IDUA Q70X nonsense mutant gene expressed in rabbit reticulocytes harboring p2luc plasmid after 16 hrs by dual luciferase reporter gene assay; type: subcellular; set-up: scale not given: the % may be the effect or the level left
Ribosome [8] = test: Inhibition of ribosome-mediated translation of CFTR W1282X nonsense mutant gene expressed in rabbit reticulocytes harboring p2luc plasmid after 16 hrs by dual luciferase reporter gene assay; type: subcellular; set-up: scale not given: the % may be the effect or the level left
Ribosome [9] = test: Inhibition of ribosome-mediated translation of CFTR G542X nonsense mutant gene expressed in rabbit reticulocytes harboring p2luc plasmid after 16 hrs by dual luciferase reporter gene assay; type: subcellular; set-up: scale not given: the % may be the effect or the level left
Ribosome [10] = test: Inhibition of ribosome-mediated translation of PCDH15 R245X nonsense mutant gene expressed in rabbit reticulocytes harboring p2luc plasmid after 16 hrs by dual luciferase reporter gene assay; type: subcellular; set-up: scale not given: the % may be the effect or the level left
Bacillus subtilis = test: Antibacterial activity against Bacillus subtilis ATCC-6633 by double-microdilution method; type: functional, organism-based
HeLa = test: Ratio of compound IC50 to gentamicin IC50 for inhibition of mitochondrial ribosome- protein synthesis in human HeLa cells; type: subcellular
HFF = test: Cytotoxicity against human HFF cells assessed as cell viability after 48 hrs by XTT based calorimetric assay relative to control; in short: as §2
[11] = molecular target: mitochondrial ribosome (Homo sapiens); test: Inhibition of mitochondrial ribosome-mediated protein synthesis in human HeLa cells assessed as {35S]methionine incorporation by autoradiography
HEK293 = test: as §1; conditions: hek293, 48 h, read-out: LC50 (the source's name); in short: as §2

## NC[C@@H]1O[C@H](O[C@H]2[C@@H](O)[C@H](O[C@@H]3[C@@H](O)[C@H](N)C[C@H](N)[C@H]3O[C@H]3O[C@H](CO)[C@@H](O)[C@H](O)[C@H]3N)O[C@@H]2CO)[C@H](N)[C@@H](O)[C@@H]1O [PAROMOMYCIN SULFATE]
Ribosome [1]
  IC50: 57 µM
[2]
  Ratio IC50: 1120
[3]
  IC50: 0.05 µM
Escherichia coli
  MIC: 22 µM

## C[C@@H](O)[C@H]1O[C@H](O[C@H]2[C@H](O[C@@H]3O[C@H](CN)[C@@H](O)[C@H]3O)[C@@H](O)[C@H](NC(=O)[C@@H](O)CCN)C[C@@H]2N)[C@H](N)[C@@H](O)[C@@H]1O
Ribosome [4]
  Activity: 50%
Ribosome [5]
  Activity: 50%
[6]
  CC50 at 48 h: 5800 µM
Ribosome [7]
  Activity: 50%
Ribosome [8]
  Activity: 50%
Ribosome [9]
  Activity: 50%
Ribosome [1]
  IC50: 2.8 µM
Ribosome [10]
  Activity: 50%
[2]
  Ratio IC50: 2.9
[3]
  IC50: 1 µM
Escherichia coli
  MIC: 556 µM (≈ 317 µg/mL)

## GENTAMICIN SULFATE [listing 1 of 2 here]
Bacillus subtilis
  Activity: Active
Ribosome [4]
  Activity: 20%
Ribosome [5]
  Activity: 20%
Ribosome [7]
  Activity: 20%
Ribosome [8]
  Activity: 20%
Ribosome [9]
  Activity: 20%
Ribosome [10]
  Activity: 20%
[2]
  Ratio IC50: 2210
Escherichia coli
  MIC: 6 µM

## C[C@H](N)[C@H]1O[C@@H](O[C@@H]2[C@@H](O)[C@H](NC(=O)[C@@H](O)CCN)C[C@H](N)[C@H]2O[C@H]2O[C@H]([C@@H](C)O)[C@@H](O)[C@H](O)[C@H]2N)[C@H](O)[C@@H]1O
[6]
  CC50 at 48 h: 5100 µM
Ribosome [1]
  IC50: 0.7 µM
[2]
  Ratio IC50: 0.4
[3]
  IC50: 1.8 µM
Escherichia coli
  MIC: 384 µM (≈ 224 µg/mL)

## NCC[C@H](O)C(=O)N[C@@H]1C[C@H](N)[C@@H](O[C@H]2O[C@H](CO)[C@@H](O)[C@H](O)[C@H]2N)[C@H](O[C@@H]2O[C@H](CN)[C@@H](O)[C@H]2O)[C@H]1O
HeLa
  Ratio IC50: 19
[6]
  CC50 at 48 h: 5500 µM
Ribosome [1]
  IC50: 24 µM
[2]
  Ratio IC50: 151
[3]
  IC50: 0.2 µM
Escherichia coli
  MIC: 588 µM (≈ 327 µg/mL)

## C[C@@H](N)[C@H]1O[C@@H](O[C@@H]2[C@@H](O)[C@H](N)C[C@H](N)[C@H]2O[C@H]2O[C@H]([C@@H](C)O)[C@@H](O)[C@H](O)[C@H]2N)[C@H](O)[C@@H]1O
Ribosome [4]
  Activity: 20%
Ribosome [5]
  Activity: 20%
[6]
  CC50 at 48 h: 16500 µM
Ribosome [7]
  Activity: 20%
Ribosome [8]
  Activity: 20%
Ribosome [9]
  Activity: 20%
Ribosome [1]
  IC50: 8 µM
Ribosome [10]
  Activity: 20%
[2]
  Ratio IC50: 4.3
[3]
  IC50: 1.9 µM
Escherichia coli
  MIC: 1540 µM (≈ 741 µg/mL)

## C[C@@H](O)[C@H]1O[C@H](O[C@H]2[C@H](O[C@@H]3O[C@H](CN)[C@@H](O)[C@H]3O)[C@@H](O)[C@H](N)C[C@@H]2N)[C@H](N)[C@@H](O)[C@@H]1O
Ribosome [4]
  Activity: 20%
Ribosome [5]
  Activity: 20%
[6]
  CC50 at 48 h: 22200 µM
Ribosome [7]
  Activity: 20%
Ribosome [8]
  Activity: 20%
Ribosome [9]
  Activity: 20%
Ribosome [10]
  Activity: 20%
[2]
  Ratio IC50: 15
[3]
  IC50: 1.1 µM

## NC[C@H]1O[C@@H](O[C@@H]2[C@@H](O)[C@H](N)C[C@H](N)[C@H]2O[C@H]2O[C@H](CO)[C@@H](O)[C@H](O)[C@H]2N)[C@H](O)[C@@H]1O
[6]
  CC50 at 48 h: 21900 µM
Ribosome [1]
  IC50: 31 µM
[2]
  Ratio IC50: 68
[3]
  IC50: 0.5 µM
Escherichia coli
  MIC: 790 µM (≈ 359 µg/mL)

## C[C@H](N)[C@H]1O[C@@H](O[C@@H]2[C@@H](O)[C@H](N)C[C@H](N)[C@H]2O[C@H]2O[C@H]([C@@H](C)O)[C@@H](O)[C@H](O)[C@H]2N)[C@H](O)[C@@H]1O
Ribosome [4]
  Activity: 50%
Ribosome [5]
  Activity: 50%
[6]
  CC50 at 48 h: 5400 µM
Ribosome [7]
  Activity: 50%
Ribosome [8]
  Activity: 50%
Ribosome [9]
  Activity: 50%
Ribosome [1]
  IC50: 1.5 µM
Ribosome [10]
  Activity: 50%
[2]
  Ratio IC50: 1.3
[3]
  IC50: 1.1 µM
Escherichia coli
  MIC: 768 µM (≈ 371 µg/mL)

## C[C@@H](N)[C@H]1O[C@@H](O[C@@H]2[C@@H](O)[C@H](NC(=O)[C@@H](O)CCN)C[C@H](N)[C@H]2O[C@H]2O[C@H]([C@@H](C)O)[C@@H](O)[C@H](O)[C@H]2N)[C@H](O)[C@@H]1O
[6]
  CC50 at 48 h: 5400 µM
Ribosome [7]
  Activity: Dose-dependent effect
Ribosome [1]
  IC50: 0.9 µM
[2]
  Ratio IC50: 0.5
[3]
  IC50: 1.8 µM
Escherichia coli
  MIC: 384 µM (≈ 224 µg/mL)

## CN[C@@H]1[C@@H](O)[C@@H](O[C@@H]2[C@@H](O)[C@H](O[C@H]3O[C@H]([C@@H](C)O)[C@@H](O)[C@H](O)[C@H]3N)[C@@H](N)C[C@H]2N)OC[C@]1(C)O.O=S(=O)(O)O [GENETICIN SULFATE SALT]
Bacillus subtilis
  Activity: Active
Ribosome [1]
  IC50: 2 µM
[3]
  IC50: 0.01 µM
Escherichia coli
  MIC: 9 µM
HFF
  Activity: Non-toxic

## C[C@H](N)[C@H]1O[C@@H](O[C@@H]2[C@@H](O)[C@H](NC(=O)[C@@H](O)CCN)C[C@H](N)[C@H]2O[C@H]2O[C@H](CO)[C@@H](O)[C@H](O)[C@H]2N)[C@H](O)[C@@H]1O
Ribosome [1]
  IC50: 5.2 µM
[2]
  Ratio IC50: 2.3
[3]
  IC50: 2.3 µM
Escherichia coli
  MIC: 1070 µM (≈ 608 µg/mL)

## C[C@H](N)[C@H]1O[C@@H](O[C@@H]2[C@@H](O)[C@H](N)C[C@H](N)[C@H]2O[C@H]2O[C@H](CO)[C@@H](O)[C@H](O)[C@H]2N)[C@H](O)[C@@H]1O
Ribosome [1]
  IC50: 16 µM
[2]
  Ratio IC50: 7.9
[3]
  IC50: 2 µM
Escherichia coli
  MIC: 2660 µM (≈ 1250 µg/mL)

## C[C@@H](N)[C@H]1O[C@@H](O[C@@H]2[C@@H](O)[C@H](NC(=O)[C@@H](O)CCN)C[C@H](N)[C@H]2O[C@H]2O[C@H](CO)[C@@H](O)[C@H](O)[C@H]2N)[C@H](O)[C@@H]1O
Ribosome [1]
  IC50: 4.6 µM
[2]
  Ratio IC50: 5.7
[3]
  IC50: 0.8 µM
Escherichia coli
  MIC: 1060 µM (≈ 602 µg/mL)

## GENTAMICIN SULFATE [listing 2 of 2 here]
[11]
  IC50: 26 µM
HEK293
  CC50: 2500 µM
Ribosome [1]
  IC50: 62 µM

## C[C@@H](N)[C@H]1O[C@@H](O[C@@H]2[C@@H](O)[C@H](N)C[C@H](N)[C@H]2O[C@H]2O[C@H](CO)[C@@H](O)[C@H](O)[C@H]2N)[C@H](O)[C@@H]1O
Ribosome [1]
  IC50: 28 µM
[2]
  Ratio IC50: 13
[3]
  IC50: 2.1 µM
Escherichia coli
  MIC: 4990 µM (≈ 2340 µg/mL)
